Screens: PubChem, several laboratories
CRFBP-R2 block – antagonists of CRF-binding protein/CRF-R2 receptor complex; HEK293 CRF-R2/CRF-BP, CRF-induced calcium fluorescence; inhibition, % at 11.8 µM; actives 0.59% (n = 350,000); AID 588475;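 active = inhibition of the ligand-induced calcium signal above about 50% at the single tested concentration, limit read from the data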
CRFBP-R2 agonist – agonists of human CRF-binding protein/CRF-R2 receptor complex. HEK293 CRF-R2/CRF-BP, calcium dye fluorescence (FLIPR); percent of saturating CRF peptide response. activation, % at 13.2 µM. actives 0.46% (n = 350,000). AID 588473;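 active = activation of at least 50%, plus an integration ratio under a set limit after plate pattern correction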;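 note: plate controls were neutral control wells without compound for no effect and CRF at EC100 for full effect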
DDE Tn7 FP inh – DD(E)-Tn7 binding inhibition, primary FP screen; P02675; FP displacement of FITC-Tn7 peptide from fibrin DD(E); 0% = median of compound wells per plate; inhibition, % at 8.3 µM; actives 0.13% (n = 370,000);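 active = inhibition above the mean of compounds falling within the control limits plus 3 SD of them, cut at about 14% in these data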;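 note: 0% = plate median of compound wells and 100% = 10 µM Aha-Tn7 peptide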
Target sequence (P02675 whole entry, looked up): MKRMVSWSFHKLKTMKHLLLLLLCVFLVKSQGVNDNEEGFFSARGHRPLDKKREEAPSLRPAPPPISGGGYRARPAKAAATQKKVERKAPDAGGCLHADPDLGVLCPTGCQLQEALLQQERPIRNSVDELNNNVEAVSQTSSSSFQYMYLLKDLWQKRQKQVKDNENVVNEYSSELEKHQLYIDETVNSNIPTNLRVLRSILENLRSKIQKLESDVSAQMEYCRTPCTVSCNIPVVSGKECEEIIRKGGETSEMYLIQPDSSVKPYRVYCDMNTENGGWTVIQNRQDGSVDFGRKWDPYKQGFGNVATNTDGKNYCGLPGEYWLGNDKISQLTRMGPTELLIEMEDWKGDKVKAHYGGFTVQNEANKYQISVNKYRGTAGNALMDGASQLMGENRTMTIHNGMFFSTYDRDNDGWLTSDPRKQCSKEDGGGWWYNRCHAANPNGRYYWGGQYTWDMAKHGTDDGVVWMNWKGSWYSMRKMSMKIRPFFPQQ
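Test system: human clot-derived fibrin DD(E) complex / Quantity: 2 µM final DD(E) protein / Incubation: 10 min plus 3 h, room temperature / Measured by: fluorescence polarization / Benchmarks: high control of 10 µM Aha-Tn7 peptide / Replicates: singlicate testing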
CendR NRP1 mod – NRP-1/CendR interaction modulation | actives 0.85% (n = 360,000) | inhibition, % at 25 µM | AID 602438 | FAM-RPARPAR peptide binding to NRP-1, fluorescence polarization;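 active = inhibition or corrected inhibition above about 18%, plus a signal ratio from 0.5 to 1.5, limit read from the data, passing the limit was not always enough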
proKLK7 act – activators of human kallikrein-7 zymogen. P49862. purified proKLK7, EDANS-DABCYL substrate fluorescence; 100% is mature enzyme control, 0% vehicle. activation, % at 7 µM. actives 0.9% (n = 370,000). AID 652039;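 active = activation above the mean of all tested compounds plus 3 SD, computed per campaign excluding outliers beyond control limits, cut at about 13% in these data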
Tn6 DDE FP – inhibitors of Tn6 peptide binding to human fibrin DD(E). P02675. Fibrin DD(E) TRITC-Tn6 fluorescence polarization displacement. inhibition, % at 8.3 µM. actives 0.21% (n = 370,000);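 active = inhibition above a per-campaign cutoff: mean of compounds within control limits plus 3 SD, cut at about 15% in these data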;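 note: 0% = median of all compound wells on the plate and 100% = blocking peptide control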
proKLK7 act conf – confirmation of human kallikrein-7 zymogen activators; shares compounds with proKLK7 act; purified proKLK7, EDANS-DABCYL substrate fluorescence; scaled: vehicle 0, mature enzyme 100; activation, % at 7 µM; actives 68% (n = 3,200); AID 686949;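 active = activation, as change over the incubation, above the mean of all tested compounds plus 3 SD, cut at about 13% in these data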
EDANS interfere – counter-screen for kallikrein-7 activators: EDANS-DABCYL optical interference; shares compounds with proKLK7 act; EDANS-DABCYL substrate fluorescence interference, no enzyme, 4 h; solvent 0%, active enzyme control 100%; activation, % at 7 µM; actives 80% (n = 3,200);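 active = activation above the all-compound mean plus 3 SD, ignoring values outside control-based bounds, cut at about 4.8% in these data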;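 note: value is the 4 h activation minus the activation read at time zero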
Starred values were filed as active, the others as inactive; nt = no result shown. Compounds with a hit are over-represented: about 2.9% of the library has one in this group of screens.

SMILES	CRFBP-R2 block	CRFBP-R2 agonist	DDE Tn7 FP inh	CendR NRP1 mod	proKLK7 act	Tn6 DDE FP	proKLK7 act conf	EDANS interfere
O=C1CCC(C(=O)OCc2cc(=O)oc3ccc4ccccc4c23)=NN1	5	-2	3	-16	145*	-6	357*	371*
CC(C)CN1CCN(Cc2cccc3ncccc23)CC1CCO (stereo not drawn)	-4	-1	1	7	-1	-1	nt	nt
CC(C)Nc1nc(-c2ccccc2)nc(-n2ccnc2)n1	8	1	4	-14	0	5	nt	nt
CN(CCCOC(=O)c1occ2ccccc12)C1CN(Cc2cn(Cc3ccccc3Cl)nn2)S(=O)(=O)C1 (stereo not drawn)	nt	nt	0	nt	0	2	nt	nt
C[C@H]1COc2cccc(F)c2S(=O)(=O)N1C	nt	nt	-3	nt	-1	2	nt	nt
COc1ccc(NC(=O)N(C)[C@H]2C[C@H]3c4[nH]c5ccccc5c4CCN3C(=O)[C@H]2CO)cc1	-10	2	1	-6	24*	8	3	3
C[C@H]1Cn2nncc2Cn2c3ccccc3c(=O)n21	nt	nt	-14	nt	2	2	nt	nt
C#CCOc1ccc(C2C3=C(CC(C)(C)CC3=O)N(CC(=O)O)C3=C2C(=O)CC(C)(C)C3)cc1	-6	3	0	2	30*	-4	68*	80*
COC(=O)C1CN(CCO)CCS(=O)(=O)N1Cc1cccc(Cl)c1 (stereo not drawn)	nt	nt	-8	nt	0	0	nt	nt
COc1ccc2c3c([nH]c2c1)[C@]1(CCNC=O)Nc2ccccc2C1=NCC3	nt	nt	3	nt	nt	-3	nt	nt
Cc1cc(=O)oc2cc(NC(=S)NCc3ccccn3)ccc12	-2	-1	5	2	58*	2	38*	46*
CN1CCC(=O)N(CCSc2ccccc2)CC1	5	0	-8	3	1	7	nt	nt
CCN(C)c1ccc(/C=N\n2nnnc2N)cc1	14	1	2	-6	13*	-4	46*	43*
CC(C)(C)OC(=O)N1CCC(N[C@@H](Cc2ccccc2)C(=O)NCC(c2ccccc2)c2ccccc2)(C(=O)NC2CCCCC2)CC1	nt	nt	-4	nt	nt	5	nt	nt
COc1ccc(-c2cc(=Nc3c(C)n(C)n(-c4ccccc4)c3=O)c3ccccc3o2)cc1	-4	0	-1	-13	40*	-1	43*	53*
CCOC(=O)CC1C(=O)NCCN1C(=O)c1cc2c(=O)n3cccc(C)c3nc2s1 (stereo not drawn)	31	-2	5	2	43*	7	25*	32*
N#Cc1ccc(OCCCN2CCC(C(O)(c3ccccc3)c3ccccc3)CC2)cc1	nt	nt	-3	nt	1	-2	nt	nt
c1ccc(C[n+]2cccc3c4ccccc4ccc32)cc1	13	2	-6	-4	16*	2	22*	28*
CC(=O)C1(C(=O)Nc2cc(C)cc(C)c2)CC(c2ccccn2)=NO1 (stereo not drawn)	nt	nt	-4	nt	-1	-4	nt	nt
CN(C)CCNc1oc(/C=C/c2ccccc2)nc1C#N	26	0	4	-9	98*	-3	66*	69*
Cc1ccccc1C(=O)N(C)[C@H]1C[C@H]2c3[nH]c4ccccc4c3CCN2C(=O)[C@H]1[C@H](C)O	-6	10	4	2	78*	3	27*	27*
COc1ccccc1OCC(=O)N1CCN(C(=O)COc2ccccc2OC)CC1	4	-1	-4	14	0	-6	nt	nt
C[C@H](CO)N1C[C@H](C)[C@@H](CN(C)C(=O)Nc2ccc3c(c2)OCO3)OCc2cn(nn2)CCCC1=O	nt	nt	11	nt	0	5	nt	nt
